Test results from ChEMBL document CHEMBL5321201, “Investigation of morpholine isosters for the development of a potent, selective and metabolically stable mTOR kinase inhibitor” (Eur J Med Chem, 2023).

Columns and labels:
[1] = Metabolic stability in CD-1 mouse hepatocytes assessed as half life at 5 microM incubated upto 180 mins by LC/MS analysis; assay type: ADME, cell-based, Hepatocyte
Procedure, shortened: (§1)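 Cryopreserved hepatocytes from the listed species, in suspension at 200,000 cells/well in Williams Medium E with 2 mM L-glutamine and 25 mM HEPES. Compound final 5 µM in 0.5% DMSO, sampled at 0, 15, 60, 90 and 180 min. ACN precipitation, LC-MS. Hepatocyte-free medium served as negative control and 7-ethoxycoumarin as reference; duplicates.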

[2] = Metabolic stability in Beagle dog hepatocytes assessed as half life at 5 microM incubated upto 180 mins by LC/MS analysis; assay type: ADME, cell-based, Canis lupus familiaris, Hepatocyte; procedure, shortened: as §1
[3] = Metabolic stability in Beagle dog hepatocytes assessed as intrinsic clearance measured per million cells at 5 microM incubated upto 180 mins by LC/MS analysis; assay type: ADME, cell-based, Canis lupus familiaris, Hepatocyte; details: read-out: CLH; procedure, shortened: as §1
[4] = Metabolic stability in Sprague-Dawley rat hepatocytes assessed as intrinsic clearance measured per million cells at 5 microM incubated upto 180 mins by LC/MS analysis; assay type: ADME, cell-based, Hepatocyte; details: read-out: CLH; procedure, shortened: as §1
[5] = Metabolic stability in Sprague-Dawley rat hepatocytes assessed as half life at 5 microM incubated upto 180 mins by LC/MS analysis; assay type: ADME, cell-based, Hepatocyte; procedure, shortened: as §1
[6] = Metabolic stability in CD-1 mouse hepatocytes assessed as intrinsic clearance measured per million cells at 5 microM incubated upto 180 mins by LC/MS analysis; assay type: ADME, cell-based, Hepatocyte; details: read-out: CLH; procedure, shortened: as §1
[7] = Metabolic stability in human hepatocytes assessed as half life at 5 microM incubated upto 180 mins by LC/MS analysis; assay type: ADME, cell-based, Hepatocyte; procedure, shortened: as §1
[8] = Metabolic stability in human hepatocytes assessed as intrinsic clearance measured per million cells at 5 microM incubated upto 180 mins by LC/MS analysis; assay type: ADME, cell-based, Hepatocyte; details: read-out: CLH; procedure, shortened: as §1

half-life at 5 µM [1]: 17 min | half-life at 5 µM [2]: 18 min | hepatocyte CLint at 5 µM [3]: 45 µL/min/1e6 cells | hepatocyte CLint at 5 µM [4]: 18 µL/min/1e6 cells | half-life at 5 µM [5]: 47 min | hepatocyte CLint at 5 µM [6]: 50 µL/min/1e6 cells | half-life at 5 µM [7]: 39 min | hepatocyte CLint at 5 µM [8]: 22 µL/min/1e6 cells
Structure (SMILES): CCOc1ccc2ccc(=O)oc2c1
